In experiment [1] the test system is HEL. As to the kind of experiment: Growth inhibition of HEL cells harboring Val617Phe mutation in JAK2 at 25 uM after 72 hrs by trypan blue exclusion assay. Format: functional. The following applies: Homo sapiens, read-out: GI. A digest of the protocol:
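Screening assay of HEL growth inhibition. HEL cells carry JAK2-Val617Phe on both alleles. Each compound was tested at a single final concentration of 25 μM.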

The target of experiment [2] is Proto-oncogene tyrosine-protein kinase Src (Homo sapiens) (UniProt P12931). Briefly: Inhibition of recombinant pp60c-Src autophosphorylation at 25 uM by Western blotting. The essentials: (§1)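 Cell-free c-Src kinase assay, with compound tested at 25 μM.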
Chain of Proto-oncogene tyrosine-protein kinase Src (Homo sapiens) (P12931 2-536 limits assumed): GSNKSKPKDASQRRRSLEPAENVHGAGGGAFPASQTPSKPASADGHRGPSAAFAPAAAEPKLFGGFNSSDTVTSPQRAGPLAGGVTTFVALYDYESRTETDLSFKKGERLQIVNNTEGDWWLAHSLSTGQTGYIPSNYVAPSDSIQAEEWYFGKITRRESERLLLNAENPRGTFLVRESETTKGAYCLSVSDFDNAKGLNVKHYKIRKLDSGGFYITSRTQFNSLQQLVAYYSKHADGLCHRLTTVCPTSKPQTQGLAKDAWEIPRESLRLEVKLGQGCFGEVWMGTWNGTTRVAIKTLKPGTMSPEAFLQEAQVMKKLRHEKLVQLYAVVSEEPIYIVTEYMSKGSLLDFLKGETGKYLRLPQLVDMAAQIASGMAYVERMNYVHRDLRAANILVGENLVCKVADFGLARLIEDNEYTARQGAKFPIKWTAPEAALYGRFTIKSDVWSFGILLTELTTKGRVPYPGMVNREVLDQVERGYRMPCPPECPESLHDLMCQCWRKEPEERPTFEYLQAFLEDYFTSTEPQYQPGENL
(In western blotting, separated proteins are transferred to a membrane and probed.)

Experiment [3] can be described thus: Inhibition of pathological growth of human hematopoietic progenitor cells isolated from polycythemia vera patient assessed as erythroid colony formation at 2.5 uM after 14 days in absence of erythropoietin. Format: functional. The following applies: 336 h, read-out: GI.
Experiment [4] relates to Tyrosine-protein kinase JAK2 (Homo sapiens), O60674 [V617F]. Briefly: Inhibition of recombinant JAK2-Val617Phe kinase activity at 25 uM after 30 mins by luminometry. A digest of the protocol:
(§2)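 Cell-free kinase assay. Recombinant JAK2-Val617Phe protein (JH1+JH2) was incubated with increasing inhibitor concentrations. After the kinetic reactions, relative kinase inhibition was determined from the residual ATP level in each reaction.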

Experiment [5] is described as follows: Inhibition of pathological growth of human hematopoietic progenitor cells isolated from polycythemia vera patient assessed as erythroid colony formation at 2.5 uM after 14 days in absence of erythropoietin. The settings on record: 336 h, read-out: GI.
The subject of experiment [6] is BSC-40. Briefly: Growth inhibition of african green monkey BSC40 cells immortalized with SV40 large T antigen assessed as reduction in cell number at 100 uM after 48 hrs using trypan blue staining by hemocytometry. Format: functional, cell-based. The following applies: Chlorocebus aethiops. The essentials: (§3)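 Four lines were compared: HEL (JAK2-Val617Phe on both alleles), CMK (JAK3-Ala572Val), Raji (c-Myc/heavy-chain locus translocation) and BSC-40 (green monkey kidney epithelial, SV-40 large T immortalized). Cells were exposed to compound over 10−9 to 10−4 M, and the read-out was cell number.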

For experiment [7], the system named is HEL. Briefly: Reduction in phospho-JAK2 [pYpY1007/1008] level in HEL cells at 25 uM by […]. Format: functional, cell-based. The settings on record: Homo sapiens, TDE = time-dependent effect. A digest of the protocol: (§4)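 HEL cells were treated across varying compound concentrations and exposure times. Phospho-JAK2 protein levels were then measured in the cells.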

Experiment [8] has as its target Non-receptor tyrosine-protein kinase TYK2 (Homo sapiens) (UniProt P29597). Briefly: Inhibition of TYK2 transfected in mouse embryonic fibroblasts at 25 uM by Western blotting. A digest of the protocol: (§5)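 TYK2 autophosphorylation was measured within intact cells, with compound present at 25 μM.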
For experiment [9], the system named is Tyrosine-protein kinase JAK2 (Homo sapiens), O60674 [V617F]. As to the kind of experiment: (§6) Inhibition of recombinant JAK2-Val617Phe kinase activity after 30 mins by luminometry. A digest of the protocol: as §2
Chain of Tyrosine-protein kinase JAK2 (Homo sapiens), O60674 [V617F] (O60674 whole entry V617F): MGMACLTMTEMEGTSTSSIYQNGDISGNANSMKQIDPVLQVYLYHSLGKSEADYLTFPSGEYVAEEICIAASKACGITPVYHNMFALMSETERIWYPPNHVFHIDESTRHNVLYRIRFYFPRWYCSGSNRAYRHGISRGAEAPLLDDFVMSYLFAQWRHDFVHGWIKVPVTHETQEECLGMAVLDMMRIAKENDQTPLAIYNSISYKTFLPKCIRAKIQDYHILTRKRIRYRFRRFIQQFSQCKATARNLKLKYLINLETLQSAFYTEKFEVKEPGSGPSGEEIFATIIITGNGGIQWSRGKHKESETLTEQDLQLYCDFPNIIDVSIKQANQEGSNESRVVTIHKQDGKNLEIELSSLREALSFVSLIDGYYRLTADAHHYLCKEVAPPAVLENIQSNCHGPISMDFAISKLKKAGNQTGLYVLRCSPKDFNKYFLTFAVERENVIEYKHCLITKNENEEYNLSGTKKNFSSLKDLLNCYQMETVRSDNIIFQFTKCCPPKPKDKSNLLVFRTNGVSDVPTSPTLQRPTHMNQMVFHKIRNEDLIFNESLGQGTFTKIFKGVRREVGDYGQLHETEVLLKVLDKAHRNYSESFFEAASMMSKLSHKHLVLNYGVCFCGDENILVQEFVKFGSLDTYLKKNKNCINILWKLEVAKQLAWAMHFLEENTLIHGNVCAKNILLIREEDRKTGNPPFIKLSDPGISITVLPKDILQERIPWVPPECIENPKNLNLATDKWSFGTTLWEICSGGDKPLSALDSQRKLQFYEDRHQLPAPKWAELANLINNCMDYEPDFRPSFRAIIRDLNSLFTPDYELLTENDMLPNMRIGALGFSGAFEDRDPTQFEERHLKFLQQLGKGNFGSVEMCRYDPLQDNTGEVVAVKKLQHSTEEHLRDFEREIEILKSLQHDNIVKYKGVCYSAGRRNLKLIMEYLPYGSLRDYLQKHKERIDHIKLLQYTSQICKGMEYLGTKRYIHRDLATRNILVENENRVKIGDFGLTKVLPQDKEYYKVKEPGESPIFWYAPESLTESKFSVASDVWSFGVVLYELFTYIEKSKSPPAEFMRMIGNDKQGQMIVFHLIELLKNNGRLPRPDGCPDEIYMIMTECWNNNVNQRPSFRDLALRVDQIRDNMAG
In experiment [10] the target is Tyrosine-protein kinase JAK2 (Homo sapiens, UniProt O60674, V617F). The description is as §6. A digest of the protocol:
as §2

Experiment [11] has as its system CMK. Briefly: Growth inhibition of human CMK cells harboring Ala572Val mutation in JAK3 assessed as reduction in cell number at 100 uM after 48 hrs using trypan blue staining by hemocytometry. Format: functional, cell-based. The essentials: as §3
The subject of experiment [12] is HEL. Briefly: Growth inhibition of HEL cells harboring Val617Phe mutation in JAK2 assessed as reduction in cell number at 0.001 to 10 uM after 48 hrs using trypan blue staining by hemocytometry. It counts as functional, cell-based. The following applies: Homo sapiens. The essentials: as §3
The subject of experiment [13] is CMK. As to the kind of experiment: Growth inhibition of human CMK cells harboring Ala572Val mutation in JAK3 assessed as reduction in cell number at 0.001 to 10 uM after 48 hrs using trypan blue staining by hemocytometry. Format: functional, cell-based. A digest of the protocol: as §3
Experiment [14] relates to BSC-40. As to the kind of experiment: Growth inhibition of african green monkey BSC40 cells immortalized with SV40 large T antigen assessed as reduction in cell number at 0.001 to 10 uM after 48 hrs using trypan blue staining by hemocytometry. Format: functional, cell-based. The following applies: Chlorocebus aethiops. The essentials: as §3
Experiment [15] concerns Raji. Briefly: Growth inhibition of human Raji cells possessing […] between c-Myc gene on chromosome 8 and heavy chain locus on chromosome 14 assessed as reduction in cell number at 100 uM after 48 hrs using trypan blue staining by hemocytometry. Format: functional, cell-based. A digest of the protocol: as §3
Experiment [16] relates to Raji. Briefly: Growth inhibition of human Raji cells possessing […] between c-Myc gene on chromosome 8 and heavy chain locus on chromosome 14 assessed as reduction in cell number at 0.001 to 10 uM after 48 hrs using trypan blue staining by hemocytometry. Format: functional, cell-based. A digest of the protocol:
as §3

Experiment [17] deals with Proto-oncogene tyrosine-protein kinase Src (Homo sapiens) (UniProt P12931). Briefly: Inhibition of recombinant pp60c-Src at 25 uM by Western blotting. A digest of the protocol: as §1
Experiment [18] relates to HEL. Briefly: Reduction in phospho-JAK2 [pYpY1007/1008] level in HEL cells after 48 hrs by […]. It counts as functional, cell-based. The settings on record: Homo sapiens. The essentials: as §4
Experiment [19] deals with HEL. As to the kind of experiment: Growth inhibition of HEL cells harboring Val617Phe mutation in JAK2 assessed as reduction in cell number at 100 uM after 48 hrs using trypan blue staining by hemocytometry. It counts as functional, cell-based. The settings on record: Homo sapiens. The essentials: as §3
Experiment [20] concerns the target Non-receptor tyrosine-protein kinase TYK2 (Homo sapiens) (UniProt P29597). As to the kind of experiment: Inhibition of TYK2 autophosphorylation transfected in mouse embryonic fibroblasts at 25 uM by Western blotting. A digest of the protocol:
as §5

We go through 37 compounds from ChEMBL document CHEMBL1158435, “Identification of a novel inhibitor of JAK2 tyrosine kinase by structure-based virtual screening” (Bioorg Med Chem Lett, 2009).

Broadly, the inhibition is the change of the read-out against control, counted positive when it falls. By IC50 is commonly meant the midpoint of a concentration-inhibition curve.

Active and inactive are the calls of the source. The calls are words filed in the database; no cut-off is given here.

Chain of Non-receptor tyrosine-protein kinase TYK2 (Homo sapiens) (P29597 whole entry): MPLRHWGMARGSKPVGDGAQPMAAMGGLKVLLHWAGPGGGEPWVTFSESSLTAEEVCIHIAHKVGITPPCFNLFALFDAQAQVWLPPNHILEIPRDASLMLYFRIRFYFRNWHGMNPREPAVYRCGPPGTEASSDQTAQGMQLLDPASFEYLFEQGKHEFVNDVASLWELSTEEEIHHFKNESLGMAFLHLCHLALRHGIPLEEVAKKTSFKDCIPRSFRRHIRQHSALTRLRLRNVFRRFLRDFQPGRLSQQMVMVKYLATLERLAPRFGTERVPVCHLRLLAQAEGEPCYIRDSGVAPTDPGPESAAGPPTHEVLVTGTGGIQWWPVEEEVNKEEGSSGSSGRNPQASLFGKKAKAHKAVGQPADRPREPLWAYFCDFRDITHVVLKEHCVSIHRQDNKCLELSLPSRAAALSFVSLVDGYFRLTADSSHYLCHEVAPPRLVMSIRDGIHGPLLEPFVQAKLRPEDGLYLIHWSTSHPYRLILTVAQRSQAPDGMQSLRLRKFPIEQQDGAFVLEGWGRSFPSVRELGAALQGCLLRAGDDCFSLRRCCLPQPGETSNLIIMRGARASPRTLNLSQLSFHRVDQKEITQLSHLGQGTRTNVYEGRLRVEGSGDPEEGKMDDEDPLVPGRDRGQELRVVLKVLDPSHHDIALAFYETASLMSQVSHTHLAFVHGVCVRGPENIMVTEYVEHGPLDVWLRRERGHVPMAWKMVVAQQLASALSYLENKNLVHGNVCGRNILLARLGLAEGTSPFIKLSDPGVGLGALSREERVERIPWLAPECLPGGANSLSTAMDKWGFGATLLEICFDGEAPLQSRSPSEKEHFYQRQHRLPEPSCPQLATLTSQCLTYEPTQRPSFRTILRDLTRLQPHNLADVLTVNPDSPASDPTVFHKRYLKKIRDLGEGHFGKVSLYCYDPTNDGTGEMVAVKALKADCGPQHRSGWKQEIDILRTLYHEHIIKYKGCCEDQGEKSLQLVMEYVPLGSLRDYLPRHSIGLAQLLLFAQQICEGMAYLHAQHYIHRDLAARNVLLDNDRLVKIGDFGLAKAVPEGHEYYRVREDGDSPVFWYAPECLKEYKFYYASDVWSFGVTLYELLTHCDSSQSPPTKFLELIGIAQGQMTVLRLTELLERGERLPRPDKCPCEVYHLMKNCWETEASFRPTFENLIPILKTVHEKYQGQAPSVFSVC
Chain of Tyrosine-protein kinase JAK2 (O60674 whole entry V617F): as the sequence (O60674 whole entry V617F) above

In the case of `O=C1C=Cc2ccccc2/C1=C/NNS(=O)(=O)c1cc(Cl)c(Cl)cc1Cl`, in the experiment on HEL [1], the inhibition of growth at 25 µM is 51%.
On to `O/N=C(\c1ccccc1)c1ccc[n+](CCc2ccccc2)c1`, for which the inhibition of growth at 25 µM in the experiment with HEL [1] stood at 38%.
Same read-out and setting: in the case of `O=C(NCCNCCO)c1cccc(Nc2cc(O)c(O)c3ccccc23)c1` it was 42%; in that of `OC1C=C(c2ccccc2)C(c2ccccc2)C(c2ccccc2)C1` (stereo unspecified), 27%.
For the compound `O=C(/C=C(\O)c1ccc(F)cc1)C(=O)/C=C(\O)c1ccc(F)cc1`, the inhibition of growth at 25 µM in the experiment with HEL [1] came to 36%.
The same measure, in the same setting: in the case of `Nc1ccc(C(=O)Nc2ccc3cc(S(=O)(=O)O)cc(O)c3c2)cc1` it was 39%; in that of `Cc1c(O)c2ccccc2c2c1sc(NCCCN(CCO)CCO)[n+]2C`, 41%.
In the case of `CC(CCc1ccccn1)(CCc1ccccn1)C(=O)c1ccccc1`, in experiment [2], the inhibition entry was “inactive”.
Regarding `Cc1cc(Cl)ccc1Nc1sc(C(=O)c2cc3cc(Cl)ccc3o2)c(N)c1C#N`, in the experiment with HEL [1], the inhibition of growth at 25 µM is 55%.
The same measure, in the same setting: in the case of `C/C(CC(=O)c1ccccc1)=N/CCCC/N=C(/C)CC(=O)c1ccccc1` it was 19%; in that of `CCCCCCCCNC(C(=O)c1ccc(Cl)cc1)c1ccc(Cl)cc1` (stereo unspecified), 7%.
As to `CCCCCCCNC1=C(OCC)C(=O)c2ccccc2C1=O`, the inhibition of growth at 25 µM with HEL [1] came out at 24%.
Take `CC(=O)c1c(O)cc(O)cc1-c1cc(=O)c2c(O)ccc(C(C)=O)c2o1`: the inhibition of growth at 25 µM with HEL [1] came out at 42%.
In the case of `O=C(CC(=O)c1ccccc1)CC(O)(/C=C/c1ccccc1)c1ccccc1` (stereo unspecified), in the experiment with HEL [1], the inhibition of growth at 25 µM was found to be 15%.
Still for that read-out and setting: for `C/C(CC(=O)c1ccccc1)=N/CCCCC/N=C(\C)CC(=O)c1ccccc1` the value was 31%; for `CCc1[nH]nc(-c2ccc(OC)cc2)c1-c1ccccc1O`, 40%.
Take `O=C(CN1C=C(/C=N/O)C=CC1)C1CCC(C2CCC(C(=O)CN3CCCC(/C=N/O)C3)CC2)CC1` (stereo unspecified): the inhibition of growth at 25 µM in the experiment with HEL [1] was determined as 8%.
On the same count and under the same terms, in the case of `CC1=CN=C(NCCCCNC2=NC=C(C)/C(=C3/C=CC=CC3=O)N2)N/C1=C1/C=CC=CC1=O` it was 16%.
Turning to `CC(C)(C)n1nc(-c2ccc(Cl)cc2)c2c(N)ncnc21`, the inhibition entry in experiment [2] is “Active”.
Consider `CC/C(=C(/CC)c1ccc(O)c(CN(CC)CC)c1)c1ccc(O)c(CN(CC)CC)c1`, for which the inhibition of growth at 2.5 µM in experiment [3] and in experiment [5] was above 50% throughout. For the same compound, the inhibition in experiment [4] is above 99%. Moreover, the “growth inhibition (GI)” value in the experiment on BSC-40 [6], in the experiment on CMK [11], with HEL [12], with Raji [15] and with HEL [19] was “Active” throughout. In addition, the figures for the Activity entry (with HEL [7]; in [9]; in the experiment on HEL [18]) were “tde”, “Dose-dependent effect” and “Dose-dependent effect”, respectively. In addition, the inhibition result in experiment [8], in experiment [17], in experiment [20] and in experiment [2] was “inactive” in each case. Besides, the IC50 in experiment [10] is 60 nM. The “growth inhibition (GI)” value in the experiment with CMK [13], in the experiment with BSC-40 [14] and with Raji [16] was “inactive” in each case. For the same compound, the inhibition of growth at 25 µM in the experiment with HEL [1] is above 99%.
In the case of `O=C(Nc1cc(Cl)ccc1Cl)Nc1ccc(Cl)cc1C(=O)c1ccccc1`, in the experiment on HEL [1], the inhibition of growth at 25 µM worked out at 24%.
The same measure, in the same setting: for `CC(=O)c1cc(Cl)ccc1OCC(O)CNc1ccccc1C(=O)c1ccccc1` (stereo unspecified) the value was 41%; for `CCc1c(C#N)c(N)c2c(N)c(C(=O)c3ccccc3)sc2c1C`, 30%.
In the case of `O=C(CC(=O)CC(=O)c1ccccc1)CC(=O)c1ccccc1`, the inhibition of growth at 25 µM in the experiment on HEL [1] is 67%.
The same measure, in the same setting: for `NC(CSSCC(N)C(=O)c1ccccc1)C(=O)c1ccccc1` (stereo unspecified) the value was 30%; for `O=C(Nc1ccc(Cc2ccc(NC(=O)Nc3cccc(C4=NCCN4)c3)cc2)cc1)Nc1cccc(C2=NCCN2)c1`, 13%; for `COc1ccc2nc(NC(=O)Nc3ccc(C)c(NC(=O)Nc4nc5ccc(OC)cc5s4)c3)sc2c1`, 57%.
With `O=C(c1cccc([N+](=O)[O-])c1)c1c(O)oc2ccccc2c1=O`, in the experiment with HEL [1], the inhibition of growth at 25 µM stood at 40%.
As for `O=C(Nc1ccc(Oc2ccc(NC(=O)Nc3ccc(-c4ccccc4)cc3)cc2)cc1)Nc1ccc(-c2ccccc2)cc1`, in the experiment with HEL [1], the inhibition of growth at 25 µM was 13%.
Turning to `O=C1C=Cc2ccccc2/C1=C/N/N=C(\C(=O)c1ccccc1)c1ccccc1`, the inhibition of growth at 25 µM with HEL [1] is 27%.
As for `O=P(O)(c1ccc(Cl)cc1)c1ccc(Cl)cc1`, the inhibition of growth at 25 µM in the experiment on HEL [1] turned out to be 13%.
Still for that read-out and setting: in the case of `O=C(/C=C(\C=C\c1ccccc1)c1ccccc1)CC(=O)c1ccccc1` it was 11%; in that of `O=[N+]([O-])c1cc(/C=N/NS(=O)(=O)c2cc(Cl)c(Cl)cc2Cl)ccc1Cl`, 27%.
As for `NC(=O)c1cc(NC(=O)c2ccc(C(=O)Nc3cc(C(N)=O)cc(C4=NCCN4)c3)cc2)cc(C2=NCCN2)c1`, in the experiment with HEL [1], the inhibition of growth at 25 µM worked out at 10%.
Still for that read-out and setting: in the case of `COc1ccc(-c2n[nH]c(=S)c(-c3ccccc3)c2-c2ccccc2)cc1` it was 44%.
With `O=C(Nc1ccccc1)Nc1ccc2ccccc2c1`, in the experiment with HEL [1], the inhibition of growth at 25 µM was 38%.
On the same count and under the same terms, for `O=C1C=C(NCCCC2CCCN3CCCCC23)C(=O)c2ccccc21` (stereo unspecified) the value was 27%.
